The list is not random: actives were taken first. Their share in the collection is about 3%.
sdo1 growth: restores growth of sdo1-depleted yeast; 140,000 tested, 0.21% active; z-score at 10 µM; S. cerevisiae sdo1-depleted JHY4D growth rescue, OD600 30 h; active compounds read high; pdr5 snq2 efflux-pump mutant strain;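 active = z-score above 3 at both the 24 hr and the 30 hr optical density reads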
Yeast lifespan up: yeast lifespan extension; 130,000 tested, 0.68% active; inhibition of the nicotinamide effect, % at 10 µM; S. cerevisiae growth with nicotinamide, OD615; deaD strain in restrictive glucose medium;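 active = inhibition above a set limit, placed 3 SD over the median of all compounds, cut at about 26% in these data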
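System: DeaD-strain S. cerevisiae / Buffer or medium: CSMM-D, restrictive glucose (dextrose) synthetic minimal medium / Probe or stimulus: nicotinamide, 1.5 mM, co-present with compound / Compound: one concentration, 10 µM, DMSO 0.25% / Incubation: 48 h compound exposure at 30 °C, humidified / Technique: optical density (absorbance) at 615 nm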
sEH inhibitor: blocks human soluble epoxide hydrolase activity; P34913; AID 707; inhibition, % at 2 µM; 91,000 tested, 0.34% active; recombinant human sEH enzymatic activity assay; in the data active = inhibition above about 80%
Target sequence (P34913 whole entry, looked up): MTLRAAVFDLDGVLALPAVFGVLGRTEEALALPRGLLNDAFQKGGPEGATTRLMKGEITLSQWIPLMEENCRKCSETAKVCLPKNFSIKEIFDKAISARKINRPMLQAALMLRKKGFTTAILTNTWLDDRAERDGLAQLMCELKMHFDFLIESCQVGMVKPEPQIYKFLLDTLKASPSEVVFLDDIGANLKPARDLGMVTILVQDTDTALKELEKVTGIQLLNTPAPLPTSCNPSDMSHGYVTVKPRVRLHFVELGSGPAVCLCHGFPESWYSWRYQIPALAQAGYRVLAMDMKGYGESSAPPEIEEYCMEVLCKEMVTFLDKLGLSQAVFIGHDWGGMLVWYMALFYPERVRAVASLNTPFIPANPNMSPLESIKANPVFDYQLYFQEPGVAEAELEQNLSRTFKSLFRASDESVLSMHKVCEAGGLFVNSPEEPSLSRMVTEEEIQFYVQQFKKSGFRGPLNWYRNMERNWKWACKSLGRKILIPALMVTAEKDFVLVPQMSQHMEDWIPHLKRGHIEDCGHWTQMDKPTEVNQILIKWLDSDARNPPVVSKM
Measles CPE: protection of cells from measles virus; Measles virus-infected cells, CPE protection, absorbance; protection (pct of control), % at 4 µM; 140,000 tested, 1.5% active; AID 841; in the data active = protection mostly above about 24%, no sharp cut-off; inactive = mostly below about 26%
BB579 growth dn: chemicals that inhibit yeast BB579 growth in restrictive medium (lifespan-shortening candidates); S. cerevisiae BB579 growth, OD615, 48 h; inhibition, % at 10 µM; 140,000 tested, 0.51% active; AID 804;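 active = inhibition above a set limit, 3 SD over the mean compound inhibition, cut at about 44% in these data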
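Test system: DeaD yeast strain BB579 / Buffer or medium: restrictive glucose-based CSMM-D medium / Doses: single 10 µM dose / Schedule: 4 h cell preincubation, 48 h compound exposure, 30 °C humidified / Technique: culture absorbance at 615 nm / Controls: amphotericin B positive control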
sEH activator: increases human soluble epoxide hydrolase activity | activation, % at 2 µM | purified human sEH enzymatic activity, activator screen | P34913 | 91,000 tested, 0.04% active; in the data active = activation above about 37%
SDO1 rescue DR: SDO1-depleted yeast growth rescue confirmation. shares compounds with sdo1 growth. S. cerevisiae JHY4D (SDO1-depleted) growth rescue, OD600, 30 h; active compounds read high; efflux-deficient strain, SNQ2 and PDR5 mutated. OD recovery (no concentration beside the values). 440 tested, 44% active;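 active = yeast growth recovered at 30 hours, either rising with dose fitted slope above 0.001 or with average optical density gain above 0.07, some results past the limit were not filed as active; inactive = growth falling with dose or no effect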
Of the large screens only hits and unclear results are named; the others gave an inactive call (follow-up assays come after a bar, where shown).

N#CSCC(=O)N1c2ccccc2CCc2ccccc21	Yeast lifespan up 43 (no result: sEH inhibitor, sEH activator)
CCN1C(=O)C(=Cc2ccc(C)s2)C(=O)N(CC)C1=S	Yeast lifespan up 66 (no result: sEH inhibitor, sEH activator)
O=C1NC(=S)N(c2ccccc2F)C(=O)/C1=C\c1cccs1	BB579 growth dn 73 (no result: sEH inhibitor, sEH activator)
Cc1c(C(c2ccc(O)cc2)c2c(O)c3ccccc3oc2=O)c(=O)n(-c2ccccc2)n1C (stereo not given)	sdo1 growth 3.4 (no result: sEH inhibitor, sEH activator) | SDO1 rescue DR inactive
CC(C)N1CC=C(c2c[nH]c3ccccc23)CC1	Measles CPE 36
COc1ccc(CCNC(=O)c2c(N)n(CCN3CCOCC3)c3nc4ccccc4nc23)cc1	none (no result: sEH inhibitor, sEH activator)
Nc1c(C(=O)NCCc2ccccc2)c2nc3ccccc3nc2n1CCN1CCOCC1	BB579 growth dn 99
Nc1ccccc1C(=O)OCC(=O)N1CCc2ccccc21	none
Cc1cc(C)cc(N2C(=O)NC(=O)/C(=C\C=C\c3ccco3)C2=O)c1	Yeast lifespan up 28 (no result: sEH inhibitor, sEH activator)
OC1CCCCC1N1CCC(c2ccccc2)CC1 (stereo not given)	none (no result: sEH inhibitor, sEH activator)
COc1cccc(CN2CCCCC2c2cccnc2)c1 (stereo not given)	none (no result: sEH inhibitor, sEH activator)
O=c1[nH]c(=O)n(-c2cccc3ccccc23)c(O)c1/C=N/N1CCCCC1c1cccnc1 (stereo not given)	none (no result: sEH inhibitor, sEH activator)
CC(C)c1ccc(N2C(=O)NC(=O)/C(=C/C=C/c3ccco3)C2=O)cc1	none (no result: sEH inhibitor, sEH activator)
COc1cccc(/C=C2\N=C(c3cncc(Br)c3)OC2=O)c1	none (no result: sEH inhibitor, sEH activator)
CC/C(=C\C=C\[C@@H]1C=C[C@@H]2CCC[C@H]2[C@@H]1C(=O)c1ccc[nH]1)[C@@H]1O[C@@H]([C@@H](C)C(=O)O)CC[C@@H]1C	none (no result: Yeast lifespan up)
O/N=C1/C(=C\c2ccccc2)N2CCC1CC2	none
CCc1ccccc1N1C(=O)/C(=C/c2ccc(N3CCN(C)CC3)o2)C(=O)NC1=S	none (no result: sEH inhibitor, sEH activator)
CCCCN1C(=O)/C(=C\c2ccco2)C(=O)N(CCc2ccccc2)C1=O	sdo1 growth 10 | SDO1 rescue DR inactive
CC(Cc1ccccc1)NC(=O)NC(C)Cc1ccccc1 (stereo not given)	sEH inhibitor 98
Cc1ccc(OP(=O)(NCc2ccccc2)Oc2ccc(C)cc2)cc1	none (no result: sEH inhibitor, sEH activator)
Fc1ccc(C(OCCN2CCCC2)c2ccc(Br)cc2)cc1 (stereo not given)	Measles CPE 54 (no result: sEH inhibitor, sEH activator)
CC12CCC3C(CC=C4CC(O)CCC43C)C1C/C(=C\c1cccc(F)c1)C2=O (stereo not given)	none (no result: sEH inhibitor, sEH activator)
Cc1ccc(N2C(=O)NC(=O)/C(=C/C=C/c3ccco3)C2=O)cc1	Yeast lifespan up 27 (no result: sEH inhibitor, sEH activator)
Cc1cccc(N/N=C(\C(N)=O)C2=NC(C)(C)Cc3ccccc32)c1	none (no result: sEH inhibitor, sEH activator)
CCOCCCNC(=O)C1c2cc(OC)c(OC)cc2C(=O)N2CCCCC12 (stereo not given)	none (no result: sEH inhibitor, sEH activator)
CCCCCc1nc2ccccc2c(=O)n1-c1ccccc1[N+](=O)[O-]	none (no result: sEH inhibitor, sEH activator)
Cn1c(=O)cc(SCC(=O)N2CCC3(CC2)OCCO3)c2ccccc21	sdo1 growth 3.4 (no result: sEH inhibitor, sEH activator) | SDO1 rescue DR 0.071
Cn1c(=O)cc(OCC(=O)N2CCC3(CC2)OCCO3)c2ccccc21	none (no result: sEH inhibitor, sEH activator)
NP(=O)(OCC(F)(F)F)Oc1ccccc1 (stereo not given)	none (no result: sdo1 growth, Yeast lifespan up, Measles CPE, BB579 growth dn)
CCOP(=O)(OCC)C(NC(=O)CN1C(=O)c2ccccc2S1(=O)=O)C(Cl)(Cl)Cl (stereo not given)	none (no result: sEH inhibitor, sEH activator)
CCC(=NCc1ccc2c(c1)OCO2)c1c(O)n(C2CCCCC2)c(=O)[nH]c1=O	none
CCN1CCN(Cc2cc(C(C)(C)C)c(O)c(C(C)(C)C)c2)CC1	Measles CPE 60
COc1ccc(CN2CCCCC2c2cccnc2)cc1C (stereo not given)	Measles CPE 38 (no result: sEH inhibitor, sEH activator)
C(=NC12CN3CN(CN(C3)C1)C2)c1cccs1	Measles CPE 55
CN=C(SCc1cc2c(cc1Cl)OCO2)c1c(O)n(C)c(=O)n(C)c1=O	Yeast lifespan up 56 (no result: sEH inhibitor, sEH activator)
O=C(O)CCCc1ccc(N(CCCl)CCCl)cc1	Yeast lifespan up 27 (no result: sEH inhibitor, sEH activator)
O=C(O)Cn1cc(C(=O)c2ccccc2)c2ccccc21	Measles CPE 40
CCCCCc1nc2c(c(=O)c3ccccc3n2C)c(=O)n1C1CCCCCC1	Yeast lifespan up 34 (no result: sEH inhibitor, sEH activator)
